The subject of data set [1] is Mus musculus. The experiment in a line: Ex-vivo cardioprotective activity in BL6 mouse LAD ligation ischemic heart failure model assessed as left ventricular rate of pressure change in isolated heart at 10 uM, sc administered as infusion at 24 hrs post LAD ligation for 28 days (reference value: 6156 +/- 356 mmHg/s). The format is functional. In a few lines:
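LAD-ligated BL6 mice were infused via mini-osmotic pump with 10 µM in PBS pH 7.4 at 6 µL per day for 28 days. Isolated working hearts then ejected buffered perfusate against a constant 56 mmHg hydrostatic afterload, and LV +dP/dt was recorded. Mean ± SEM against vehicle-infused controls; one-way ANOVA with Newman-Keuls.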

Data set [2] has as its system Mus musculus. The experiment in a line: Ex-vivo cardioprotective activity in BL6 mouse LAD ligation ischemic heart failure model assessed as change in infarct size at 10 uM, sc administered as infusion at 24 hrs post LAD ligation for 28 days relative to control. The data set is classed as functional, organism-based. In outline:
(§1)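 Permanent LAD ligation in 12-week-old WT BL6 mice under intraperitoneal ketamine (100 mg/kg) and xylazine (10 mg/kg). Starting within 24 h, agents in PBS pH 7.4 at 10 µM were infused by mini-osmotic pump at 6 µL per d for 28 d. Controls were vehicle-infused WT mice and cardiac P2X4R-overexpressing transgenic mice. Infarct size was taken after heart-function measurement, from formalin-fixed, paraffin 4-µm Masson's trichrome sections, as infarct length over endocardial plus epicardial circumference. One-way ANOVA with Newman-Keuls test.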

Data set [3] deals with Mus musculus. Kind of data set: Cardioprotective activity in BL6 mouse LAD ligation ischemic heart failure model assessed as change in infarct size at 10 uM, sc administered as infusion at 24 hrs post-LAD ligation for 1 month relative to control. The data set is classed as functional, organism-based. In outline:
as §1

Data set [4] concerns Mus musculus. Kind of data set: Cardioprotective activity in mouse overexpressing clasequestrin assessed as prevention of LV wall thinning at 10 uM, sc administered as infusion for 2 weeks. The data set is classed as functional, organism-based. In a few lines:
(§2)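 CSQ-overexpressing mice with heart failure, 2-week infusion (n=5). Outcome is LV septal and posterior wall thickness versus normal-saline-infused CSQ mice. Values are mean ± standard error.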

Data set [5] concerns Mus musculus. The experiment in a line: Cardioprotective activity in mouse overexpressing clasequestrin assessed as increase in fractional shortening at 10 uM, sc administered as infusion for 2 weeks relative to control. The data set is classed as functional, organism-based.
In data set [6] the test system is Mus musculus. Kind of data set: Cardioprotective activity in BL6 mouse LAD ligation ischemic heart failure model assessed as fractional shortening at 10 uM, sc administered as infusion at 24 hrs post LAD ligation for 28 days by echocardiography (reference value: 17.33 +/- 1.36%). The format is functional.
Data set [7] in a line: Aqueous solubility of the compound after 1 hr. The data set is classed as physicochemical. To be noted: buffer. In a few lines:
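Excess solid stirred in water, supernatant removed and lyophilized; solubility calculated from the mass of solid recovered.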

Data set [8] relates to Mus musculus. The experiment in a line: Cardioprotective activity in mouse overexpressing clasequestrin assessed as increase in fractional shortening at 3.3 uM, sc administered as infusion for 2 weeks relative to control. The data set is classed as functional, organism-based.
Data set [9] is filed under the species Mus musculus. Kind of data set: Agonist activity at P2XR receptor in wild type BL6 mouse cardiac ventricular myocytes assessed as increase in contraction shortening. In outline:
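Adult wild-type murine cardiac ventricular myocytes; contraction shortening recorded at basal control, during drug exposure and after washout. Data are mean ± standard error (13 or 8 myocytes per agent).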

Data set [10] in a line: Chemical stability of the compound in aqueous medium at pH 11 at 50 degC after 24 hrs by HPLC analysis. The data set is classed as physicochemical. As to conditions: buffer, pH 11, 24 h. In outline:
(§3)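 Incubation for 24 h in aqueous medium at pH 1 or pH 11, 50°C, and checked for hydrolysis.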

Data set [11] has as its system Mus musculus. Kind of data set: Cardioprotective activity in mouse overexpressing clasequestrin assessed as increase in LV posterior wall thickness during systole at 10 uM, sc administered as infusion for 2 weeks relative to control. The format is functional, organism-based. In a few lines: as §2
The next data set concerns Liver microsomes. Kind of data set: Metabolic stability of the compound in rat liver microsomes by HPLC analysis. The format is ADME, Microsome. In outline: (§4)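 Incubation with mouse or rat liver microsomes at 37°C for 24 h, and checked for hydrolysis.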
In general terms: Liver microsomes are a subcellular fraction often used to study metabolism.

The test system of data set [12] is Mus musculus. Kind of data set: Cardioprotective activity in mouse overexpressing clasequestrin assessed as increase in LV septal wall thickness during systole at 10 uM, sc administered as infusion for 2 weeks relative to control. The data set is classed as functional, organism-based. In a few lines:
as §2

For a further data set, the system named is Plasma. The experiment in a line: Metabolic stability of the compound in rat plasma at 1.09 mM by HPLC analysis. The format is ADME, cell-free. As to conditions: 1090 µM. In a few lines:
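Incubation with rat plasma at 37°C for 24 h, and checked for hydrolysis.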

The test system of data set [13] is Mus musculus. Kind of data set: Cardioprotective activity in mouse overexpressing clasequestrin assessed as increase in LV posterior wall thickness during diastole at 10 uM, sc administered as infusion for 2 weeks relative to control. The data set is classed as functional, organism-based. In outline:
as §2

Data set [14] can be described thus: Chemical stability of the compound in aqueous medium at pH 1 at 50 degC after 24 hrs by HPLC analysis. The format is physicochemical. As to conditions: buffer, pH 1, 24 h. In outline: as §3
In another data set the test system is Liver. The experiment in a line: Metabolic stability of the compound in mouse liver microsomes by HPLC analysis. The format is ADME, Microsome. In a few lines:
as §4

Data set [15] relates to Mus musculus. The experiment in a line: Cardioprotective activity in mouse overexpressing clasequestrin assessed as LV posterior wall thickness at 10 uM, sc administered as infusion for 2 weeks (reference value: 0.45 +/- 0.007 mm). The format is functional.
For data set [16], the system named is Mus musculus. Kind of data set: Cardioprotective activity in mouse overexpressing clasequestrin assessed as LV septal wall thickness at 10 uM, sc administered as infusion for 2 weeks (reference value: 0.45 +/- 0.007 mm). The data set is classed as functional.

Converted amounts (≈) assume the structure as drawn. The source made the active and inactive calls. The calls are words filed in the database; no cut-off is given here.

Turning to `Nc1nc(I)nc2c1ncn2[C@H]1[C@H](O)[C@H](O)[C@]2(CP(=O)(O)O)C[C@H]12`, the Activity with Mus musculus [1] came to 6581 mmHg/s. The outcome in the data set with Mus musculus [2], in the data set on Mus musculus [3], in the data set on Mus musculus [4] and with Mus musculus [5] was inactive.
As to `CCOP(=S)(OCC)SC[C@@]12C[C@@H]1[C@@H](n1cnc3c(N)nc(Cl)nc31)[C@H](O)[C@@H]2O`, in the data set with Mus musculus [6], the Activity came to 24.76%. For the same compound, the outcome with Mus musculus [3] was inactive.
Consider `CCOP(=O)(C[C@@]12C[C@@H]1[C@@H](n1cnc3c(N)nc(Cl)nc31)[C@H](O)[C@@H]2O)OCC`, for which the Activity in the data set with Mus musculus [1] came out at 5946 mmHg/s. In addition, the outcome in the data set with Mus musculus [2] and with Mus musculus [3] was inactive. Also, the solubility (commonly the dissolved amount per volume that the medium holds) in [7] is 60 mM (≈ 25.9 mg/mL).
Consider `Nc1nc(Cl)nc2c1ncn2[C@H]1[C@H](O)[C@H](O)[C@]2(CCP(=O)(O)O)C[C@H]12`, for which the result with Mus musculus [5], with Mus musculus [8] and in the data set listed under Mus musculus [9] was Active.
`Nc1nc(Cl)nc2c1ncn2[C@@H]1C2CC2(COP(=O)(O)O)[C@@H](O)[C@H]1O` (single isomer, unassigned): the Activity in the data set on Mus musculus [1] is 6508 mmHg/s; in the data set on Mus musculus [6], 22.14%. In addition, the outcome in the data set with Mus musculus [2] and in the data set with Mus musculus [3] was inactive. Moreover, in the data set listed under Mus musculus [9], the outcome was Active.
`[2H]C([2H])(OP(=O)(OCC)OCC)[C@@]12C[C@@H]1[C@@H](n1cnc3c(N)nc(Cl)nc31)[C@H](O)[C@@H]2O`: in the data set with Mus musculus [6], the Activity was determined as 21.48%.
Take `CCOP(=O)(C[C@@]12C[C@@H]1[C@@H](n1cnc3c(N)nc(I)nc31)[C@H](O)[C@@H]2O)OCC`: in the data set on Mus musculus [6], the Activity worked out at 23.05%. The result in the data set with Mus musculus [3] was inactive.
As for `Nc1nc(Cl)nc2c1ncn2[C@H]1[C@H](O)[C@H](O)[C@]2(COP(=O)(O)O)C[C@H]12`, the result with Mus musculus [3] (tested as the 2H-labelled form) was inactive.
Consider `CC(C)(C)OP(=O)(OC[C@@]12C[C@@H]1[C@@H](n1cnc3c(N)nc(Cl)nc31)[C@H](O)[C@@H]2O)OC(C)(C)C`, for which the Activity is reported as 6681 mmHg/s in the data set with Mus musculus [1] and 24.07% with Mus musculus [6]. Further, the result with Mus musculus [2] and in the data set with Mus musculus [3] was inactive.
Turning to `CC(C)OP(=O)(CC[C@@]12C[C@@H]1[C@@H](n1cnc3c(N)nc(Cl)nc31)[C@H](O)[C@@H]2O)OC(C)C`, the Stability result (in data set [10]; with Liver microsomes; in the data set with Plasma; in data set [14]; with Liver) was “Stable” each time. In addition, the result with Mus musculus [11], with Mus musculus [12] and in the data set with Mus musculus [13] was Active. This compound also gave a solubility in data set [7] of 7.25 mM (≈ 3.44 mg/mL).
Consider `CCOP(=O)(OCC)SC[C@@]12C[C@@H]1[C@@H](n1cnc3c(N)nc(Cl)nc31)[C@H](O)[C@@H]2O`, for which the Activity in the data set with Mus musculus [6] was determined as 24.31%. Also, in the data set on Mus musculus [3], the result was inactive.
Regarding `CCOP(=S)(OCC)OC[C@@]12C[C@@H]1[C@@H](n1cnc3c(N)nc(Cl)nc31)[C@H](O)[C@@H]2O`, in the data set on Mus musculus [3], the outcome was inactive.
For the compound `CCOP(=O)(OCC)OC[C@@]12C[C@@H]1[C@@H](n1cnc3c(N)nc(Cl)nc31)[C@H](O)[C@@H]2O`, the values for the Activity in the data set on Mus musculus [1] and with Mus musculus [6] were 6711 mmHg/s and 24.71%, respectively. Also, the outcome with Mus musculus [2], in the data set with Mus musculus [3] and with Mus musculus [3] (tested as the 2H-labelled form) was inactive.
Take `Nc1nc(Cl)nc2c1ncn2[C@H]1[C@H](O)[C@H](O)[C@]2(CSP(=O)(O)O)C[C@H]12`: the Activity with Mus musculus [1] is given as 6553 mmHg/s; in the data set on Mus musculus [15], 0.493 mm; in the data set on Mus musculus [16], 0.492 mm. For the same compound, the outcome in the data set on Mus musculus [2] and in the data set on Mus musculus [3] was inactive.
For `CC(C)OP(=O)(OC[C@@]12C[C@@H]1[C@@H](n1cnc3c(N)nc(Cl)nc31)[C@H](O)[C@@H]2O)OC(C)C`, the Activity in the data set with Mus musculus [6] is 25.77%. In addition, the result in the data set with Mus musculus [3] was inactive.
`[2H]C([2H])(OP(=O)(O)O)[C@@]12C[C@@H]1[C@@H](n1cnc3c(N)nc(Cl)nc31)[C@H](O)[C@@H]2O`: the Activity in the data set on Mus musculus [6] was determined as 23.06%.

These data come from ChEMBL document CHEMBL2311265, “5'-Phosphate and 5'-phosphonate ester derivatives of (N)-methanocarba adenosine with in vivo cardioprotective activity” (J Med Chem, 2013).
